Values after ≈ are worked out from the molar mass of the structure shown. Active and inactive are the calls of the source. The calls are words filed in the database; no cut-off is given here.
What was measured:
Staphylococcus aureus [1] = experiment: Antibacterial activity against Staphylococcus aureus MTCC 740 assessed as inhibition of bacterial growth at 50 uM measured after 48 hrs by agar well diffusion method; format: functional; conditions: read-out: IZ
Staphylococcus aureus [2] = experiment: Antibacterial activity against clinically isolated Methicillin-resistant Staphylococcus aureus assessed as inhibition of bacterial growth at 50 uM measured after 48 hrs by agar well diffusion method; format: functional; conditions: read-out: IZ
Staphylococcus aureus [3] = experiment: Antibacterial activity against Methicillin-resistant Staphylococcus aureus ATCC 33591 assessed as inhibition of bacterial growth at 50 uM measured after 48 hrs by agar well diffusion method; format: functional; conditions: read-out: IZ
Summary of the method: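 Agar well diffusion on Mueller Hinton agar seeded with bacteria at 0.5 McFarland. […] Incubated 48 h at 37 °C aerobically; zone of inhibition diameter (mm) measured. Triplicate.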

Enterococcus faecalis = experiment: Antibacterial activity against Enterococcus faecalis MTCC 439 assessed as inhibition of bacterial growth at 50 uM measured after 48 hrs by agar well diffusion method; format: functional; conditions: read-out: IZ
Klebsiella pneumoniae = experiment: Antibacterial activity against clinically isolated Klebsiella pneumoniae RBRJ019 assessed as inhibition of bacterial growth at 50 uM measured after 48 hrs by agar well diffusion method; format: functional; conditions: read-out: IZ
Escherichia coli = experiment: Antibacterial activity against clinically isolated Escherichia coli RBRJ005 assessed as inhibition of bacterial growth at 50 uM measured after 48 hrs by agar well diffusion method; format: functional; conditions: read-out: IZ
Enterobacter cloacae = experiment: Antibacterial activity against clinically isolated Enterobacter cloacae RBRJ017 assessed as inhibition of bacterial growth at 50 uM measured after 48 hrs by agar well diffusion method; format: functional; conditions: read-out: IZ
Pseudomonas aeruginosa = experiment: Antibacterial activity against Pseudomonas aeruginosa MTCC 424 assessed as inhibition of bacterial growth at 50 uM measured after 48 hrs by agar well diffusion method; format: functional; conditions: read-out: IZ
Staphylococcus aureus [4] = experiment: Antibacterial activity against Staphylococcus aureus MTCC 740 assessed as inhibition of bacterial growth measured after 48 hrs by broth microdilution method; format: functional
Staphylococcus aureus [5] = experiment: Antibacterial activity against clinically isolated Staphylococcus aureus RBRJ010 assessed as inhibition of bacterial growth measured after 48 hrs by broth microdilution method; format: functional
Staphylococcus aureus [6] = experiment: Antibacterial activity against Methicillin-resistant Staphylococcus aureus ATCC 33591 assessed as inhibition of bacterial growth measured after 48 hrs by broth microdilution method; format: functional
Staphylococcus aureus [7] = experiment: Bactericidal activity against clinically isolated Methicillin-resistant Staphylococcus aureus assessed as inhibition of bacterial growth measured after 48 hrs by agar plate method; format: functional
Staphylococcus aureus [8] = experiment: Bactericidal activity against Methicillin-resistant Staphylococcus aureus assessed as reduction in colony formation units at 1 to 2XMIC measured after 48 hrs by time-kill assay; format: functional, organism-based
Summary of the method: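 Samples taken at 1, 2, 4, 8, 12, 24 and 48 h, diluted in 0.9% saline and plated on Mueller Hinton agar (48 h, 37 °C). CFU counted and log10 CFU mL−1 plotted against time. Triplicate.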

Staphylococcus aureus [9] = experiment: Anti-biofilm activity against Methicillin-resistant Staphylococcus aureus assessed as biofilm volume/area at 1/2XMIC measured after 48 hrs by crystal violet staining based phase contrast microscopy (reference value: 18.37 +/-1.14 um3/um2); format: functional
Staphylococcus aureus [10] = experiment: Anti-biofilm activity against Methicillin-resistant Staphylococcus aureus assessed as biofilm volume/area at 1XMIC measured after 48 hrs by crystal violet staining based phase contrast microscopy (reference value: 18.37 +/-1.14 um3/um2); format: functional
Staphylococcus aureus [11] = experiment: Anti-biofilm activity against Methicillin-resistant Staphylococcus aureus assessed as mean thickness of biofilm at 1/2XMIC measured after 48 hrs by crystal violet staining based phase contrast microscopy (reference value: 15.03+/-1.63 um); format: functional
Staphylococcus aureus [12] = experiment: Anti-biofilm activity against Methicillin-resistant Staphylococcus aureus assessed as biofilm substrate coverage at 1/2XMIC measured after 48 hrs by crystal violet staining based phase contrast microscopy (reference value: 81.43+/-3.57%); format: functional
Staphylococcus aureus [13] = experiment: Anti-biofilm activity against Methicillin-resistant Staphylococcus aureus assessed as biofilm substrate coverage at 1XMIC measured after 48 hrs by crystal violet staining based phase contrast microscopy (reference value: 81.43+/-3.57%); format: functional
[14] = biological target: T1, 4,4'-diapophytoene synthase (Staphylococcus aureus) (UniProt A9JQL9); experiment: Inhibition of CrtM in Methicillin-resistant Staphylococcus aureus assessed as inhibition of staphyloxanthin production at 1/4 to 1/16XMIC measured after 48 hrs
T1 sequence (whole entry): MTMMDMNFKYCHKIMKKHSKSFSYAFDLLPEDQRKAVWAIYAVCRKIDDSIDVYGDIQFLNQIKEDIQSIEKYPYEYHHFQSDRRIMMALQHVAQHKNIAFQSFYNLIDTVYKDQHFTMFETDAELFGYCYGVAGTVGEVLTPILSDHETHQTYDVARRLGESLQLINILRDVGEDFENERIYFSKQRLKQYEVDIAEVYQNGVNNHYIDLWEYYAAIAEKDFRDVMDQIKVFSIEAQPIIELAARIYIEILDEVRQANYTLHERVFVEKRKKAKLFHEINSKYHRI

[15] = biological target: T1, 4,4'-diapophytoene synthase (Staphylococcus aureus); experiment: Inhibition of CrtM in Methicillin-resistant Staphylococcus aureus assessed as inhibition of staphyloxanthin production by measuring reduction in 4,4'-diaponeurosporenic acid level at 1/4XMIC measured after 24 hrs by spectroscopic analysis
Summary of the method: (§1)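 Cells pelleted, PBS-washed, extracted overnight in methanol at 37 °C. Supernatant absorbance read at 462 nm (staphyloxanthin), 286 nm (4,4′-diapophytoene), 435 nm (4,4′-diaponeurosporene) or 455 nm (4,4′-diaponeurosporenic acid). % inhibition = (control − treated)/control × 100.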

[16] = biological target: T1, 4,4'-diapophytoene synthase (Staphylococcus aureus); experiment: Inhibition of CrtM in Methicillin-resistant Staphylococcus aureus assessed as reduction in staphyloxanthin level at 1/4XMIC measured after 24 hrs by spectroscopic analysis; summary of the method: as §1
[17] = Toxicity against Galleria mellonella assessed as visible injury at 20 mg/kg measured every 12 hrs for 120 hrs; format: organism-based; conditions: in vivo
Summary of the method: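 Uninfected Galleria mellonella larvae (0.2–0.4 g, ten per group) given 20 mg kg−1 compound, alongside untreated, PBS and PBS + 2% DMSO vehicle controls; held at 37 °C and checked every 12 h for 120 h. Larvae that turned black and gave no response to stimulus counted dead; percentage survival recorded.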

[18] = Toxicity against Galleria mellonella assessed as survival rate of larva at 20 mg/kg measured every 12 hrs for 120 hrs; format: organism-based; conditions: in vivo
Summary of the method: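 Uninfected Galleria mellonella larvae (0.2–0.4 g, 10 per group) given 20 mg kg−1. Controls: untreated, PBS, and PBS + 2% DMSO vehicle. Held at 37 °C and monitored every 12 h for 120 h; larvae that were black and unresponsive counted dead. Percentage survival plotted.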

Galleria mellonella = experiment: Modulation of immune response in MRSA-infected Galleria mellonella systemic infection model assessed as reduction in haemocytes in larva's circulating lymph at 10 mg/kg measured after 24 to 48 hrs by fluorescent microscopic analysis; format: functional, organism-based; conditions: time 24-48 hrs
Summary of the method: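 Galleria mellonella larvae (0.2–0.4 g, ten per group) injected in the last proleg with MRSA, 5 × 10^8 cells per larva, then given 10 mg kg−1 compound; kept at 37 °C. Hemolymph collected on ice at 24 and 48 h post inoculation, diluted in PBS, counted with an automated cell counter and viewed with trypan blue (0.1%) under a fluorescent microscope.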

Cc1ccc(C(C)C)c(OCc2cn(CCCN3C(=O)C(=O)c4ccccc43)nn2)c1
zone of inhibition at 50 µM (Staphylococcus aureus [1]): 28.6 mm | zone of inhibition at 50 µM (Staphylococcus aureus [2]): 28.8 mm | zone of inhibition at 50 µM (Staphylococcus aureus [3]): 27.5 mm | zone of inhibition at 50 µM (Enterococcus faecalis): 18.5 mm | zone of inhibition at 50 µM (Klebsiella pneumoniae): 20.2 mm | zone of inhibition at 50 µM (Escherichia coli): 19.3 mm | zone of inhibition at 50 µM (Enterobacter cloacae): 19.2 mm | zone of inhibition at 50 µM (Pseudomonas aeruginosa): 22.3 mm | MIC (Staphylococcus aureus [4]): 1.9 µM (≈ 0.795 µg/mL) | MIC (Staphylococcus aureus [5]): 1.9 µM (≈ 0.795 µg/mL) | MIC (Staphylococcus aureus [6]): 3.9 µM (≈ 1.63 µg/mL) | MBC (Staphylococcus aureus [7]): 3.9 µM (≈ 1.63 µg/mL) | Activity (Staphylococcus aureus [8]): Active | Activity (Staphylococcus aureus [9]): 3.48 um3/um2 | Activity (Staphylococcus aureus [10]): 1.57 um3/um2 | Activity (Staphylococcus aureus [11]): 2.97 um | Activity (Staphylococcus aureus [12]): 19.12% | Activity (Staphylococcus aureus [13]): 5.11% | inhibition [14]: Dose-Dependent Effect | inhibition [15]: 86% | inhibition [16]: 86% | Activity [17]: Non-Toxic | survival at 120 h [18]: 90% | Activity (Galleria mellonella): Active

— ChEMBL document CHEMBL5357047, “The development of thymol-isatin hybrids as broad-spectrum antibacterial agents with potent anti-MRSA activity” (RSC Med Chem, 2024)
